Test results published in ChEMBL document CHEMBL1944559, “Phosphodiesterase inhibitors. Part 3: Design, synthesis and structure-activity relationships of dual PDE3/4-inhibitory fused bicyclic heteroaromatic-dihydropyridazinones with anti-inflammatory and bronchodilatory activity” (Bioorg Med Chem, 2012).

What was measured:
[1] = target: T1, cGMP-inhibited 3',5'-cyclic phosphodiesterase 3A (Homo sapiens, UniProt Q14432); test: Ratio of KCA-1450 IC50 to compound IC50 for human PDE3A catalytic domain
[2] = target: T1, cGMP-inhibited 3',5'-cyclic phosphodiesterase 3A; test: Inhibition of human PDE3A catalytic domain
Procedure, shortened: (§1)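 IC50 determined in enzyme inhibition assays on the core catalytic domains of PDE3A and PDE4B, following previously reported protocols, from at least three experiments; roflumilast run as positive control.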

Cavia porcellus [3] = test: Inhibition of histamine-induced bronchoconstriction in Hartley guinea pig at 0.1 mg/kg, iv administered 30 mins prior histamine challenge; format: functional
Procedure, shortened: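 Guinea pigs given compound iv at 0.1 mg/kg before histamine challenge; bronchoconstriction measured by an established procedure; result expressed as % inhibition of constriction relative to control.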

[4] = target: T2, 3',5'-cyclic-AMP phosphodiesterase 4B (Homo sapiens, UniProt Q07343); test: Ratio of KCA-1450 IC50 to compound IC50 for human PDE4B catalytic domain
Cavia porcellus [5] = test: Inhibition of histamine-induced bronchoconstriction in Hartley guinea pig at 1 mg/kg, po administered 30 mins prior histamine challenge; format: functional
Procedure, shortened: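 Oral dosing at 1 mg/kg in guinea pigs before histamine challenge, by an established procedure; scored against control as ++ (≥70% inhibition of bronchoconstriction) or + (30–69%).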

Rattus norvegicus = test: Antiinflammatory activity in Wistar rat assessed as inhibition of LPS-induced TNFalpha release at 1 mg/kg, po; format: functional
[6] = target: T2, 3',5'-cyclic-AMP phosphodiesterase 4B; test: Inhibition of human PDE4B catalytic domain
Procedure, shortened: as §1

T2 sequence (Q07343 whole entry, the tested form may be a part): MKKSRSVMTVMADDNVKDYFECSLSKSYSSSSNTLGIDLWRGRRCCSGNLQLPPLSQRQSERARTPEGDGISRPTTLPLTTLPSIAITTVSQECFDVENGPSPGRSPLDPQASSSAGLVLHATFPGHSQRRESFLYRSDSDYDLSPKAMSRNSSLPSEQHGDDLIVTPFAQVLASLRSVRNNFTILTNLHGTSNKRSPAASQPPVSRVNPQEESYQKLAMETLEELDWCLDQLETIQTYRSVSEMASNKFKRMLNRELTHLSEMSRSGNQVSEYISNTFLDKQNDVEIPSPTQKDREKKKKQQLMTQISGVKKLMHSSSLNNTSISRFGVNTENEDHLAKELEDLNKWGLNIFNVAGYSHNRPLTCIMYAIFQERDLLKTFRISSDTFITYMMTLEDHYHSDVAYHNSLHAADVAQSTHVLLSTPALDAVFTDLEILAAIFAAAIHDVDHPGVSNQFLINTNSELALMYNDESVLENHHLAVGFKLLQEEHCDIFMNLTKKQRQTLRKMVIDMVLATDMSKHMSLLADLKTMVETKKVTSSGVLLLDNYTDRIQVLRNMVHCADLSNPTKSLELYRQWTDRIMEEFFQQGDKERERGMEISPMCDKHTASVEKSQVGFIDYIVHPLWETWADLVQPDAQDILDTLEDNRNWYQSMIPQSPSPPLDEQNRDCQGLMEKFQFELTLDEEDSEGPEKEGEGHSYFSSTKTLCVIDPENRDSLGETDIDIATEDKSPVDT
T1 sequence (Q14432 whole entry, the tested form may be a part): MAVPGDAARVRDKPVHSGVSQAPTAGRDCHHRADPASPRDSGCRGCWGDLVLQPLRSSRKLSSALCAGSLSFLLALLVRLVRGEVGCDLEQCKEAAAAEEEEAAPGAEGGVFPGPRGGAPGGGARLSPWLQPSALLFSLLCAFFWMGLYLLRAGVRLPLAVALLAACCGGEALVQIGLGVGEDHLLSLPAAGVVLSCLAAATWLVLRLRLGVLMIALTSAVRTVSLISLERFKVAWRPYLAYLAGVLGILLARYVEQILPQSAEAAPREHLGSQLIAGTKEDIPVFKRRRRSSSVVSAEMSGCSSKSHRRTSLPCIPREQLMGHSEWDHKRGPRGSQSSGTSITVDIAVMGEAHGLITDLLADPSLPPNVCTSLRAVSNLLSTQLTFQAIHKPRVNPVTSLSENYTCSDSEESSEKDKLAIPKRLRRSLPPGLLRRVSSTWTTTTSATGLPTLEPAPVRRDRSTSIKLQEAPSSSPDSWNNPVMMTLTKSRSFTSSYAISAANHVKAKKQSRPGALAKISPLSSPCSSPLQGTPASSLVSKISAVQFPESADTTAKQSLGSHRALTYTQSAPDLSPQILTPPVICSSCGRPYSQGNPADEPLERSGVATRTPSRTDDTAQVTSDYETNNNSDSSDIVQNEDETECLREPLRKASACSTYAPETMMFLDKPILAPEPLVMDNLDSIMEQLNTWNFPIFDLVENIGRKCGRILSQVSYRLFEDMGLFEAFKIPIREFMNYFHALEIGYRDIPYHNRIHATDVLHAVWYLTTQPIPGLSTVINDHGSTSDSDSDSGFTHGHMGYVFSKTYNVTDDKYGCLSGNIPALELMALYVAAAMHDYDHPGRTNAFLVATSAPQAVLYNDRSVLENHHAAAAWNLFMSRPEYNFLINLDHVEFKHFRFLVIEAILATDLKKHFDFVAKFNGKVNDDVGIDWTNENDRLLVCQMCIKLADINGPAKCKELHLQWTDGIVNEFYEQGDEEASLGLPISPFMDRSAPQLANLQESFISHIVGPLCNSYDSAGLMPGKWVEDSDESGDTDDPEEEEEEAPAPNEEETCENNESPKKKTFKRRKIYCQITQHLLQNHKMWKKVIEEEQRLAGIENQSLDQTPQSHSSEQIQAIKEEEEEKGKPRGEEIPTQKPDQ

Structure (SMILES) | Ratio IC50 [1] | IC50 [2] [nM] | inhibition in vivo at 0.1 mg/kg (Cavia porcellus [3]) [%] | Ratio IC50 [4] | inhibition in vivo at 1 mg/kg (Cavia porcellus [5]) [%] | inhibition in vivo at 1 mg/kg (Rattus norvegicus) [%] | IC50 [6] [nM]
COc1ccc(C2=NNC(=O)CC2C)c2sc(C(F)(F)F)nc12 (racemic) | 16 | 150 | 97 | 3 | ≥ 70 | 80 | 21
COc1ccc(C2=NNC(=O)CC2C)c2nc(C(F)(F)F)oc12 (racemic) | – | 6430 | – | – | – | – | 1520
COc1ccc(C2=NNC(=O)CC2C)c2cc(C(F)(F)F)sc12 (racemic) | – | 2850 | 17 | – | – | – | 280
COc1ccc(C2=NNC(=O)CC2C)n2cc(C(F)(F)F)nc12 (racemic) | – | 1450 | 99 | – | > 30 | 62 | 260
COc1ccc(C2=NNC(=O)CC2C)c2nc(C(F)(F)F)nn12 (racemic) | – | 10200 | – | – | – | – | 430
CCc1cc2c(C3=NNC(=O)CC3C)ccc(OC)n2c1 (racemic) | – | 20700 | – | – | – | – | 3490
COc1ccc(C2=NNC(=O)CC2C)c2cc(C(F)(F)F)oc12 (racemic) | – | 19800 | – | – | – | – | 380
COc1ccc(C2=NNC(=O)CC2C)c2ccc(C(F)(F)F)nc12 (racemic) | 2.5 | 970 | 99 | – | ≥ 70 | 68 | 350
COc1ccc(C2=NNC(=O)CC2C)c2[nH]c(C(F)(F)F)nc12 (racemic) | – | 22200 | – | – | – | – | 300
COc1ccc(C2=NNC(=O)CC2C)c2oc(C(F)(F)F)nc12 (racemic) | – | 5740 | – | – | – | – | 1010
